According to ChEMBL document CHEMBL1121765, “3-Phenylpiperidines. Central dopamine-autoreceptor stimulating activity” (1981):
Active and inactive are the calls of the source. The calls are words filed in the database; no cut-off is given here.

How the values were obtained:
Rattus norvegicus [1] = assay: Motor activity in reserpinized rats when 2 umol/kg was administered subcutaneously
[2] = molecular target: T1, Dopamine receptor (Rattus norvegicus) (UniProt P25115+P19020+P30729+P18901+P61169); assay: Evaluation of Dopamine receptor activation in striatum of reserpinized rat; assay type: functional, tissue-based
[3] = molecular target: T1, Dopamine receptor (Rattus norvegicus); assay: Dopamine receptor activation in limbic system of reserpinized rat; Inactive at >45 uM/Kg.; assay type: tissue-based
[4] = molecular target: T1, Dopamine receptor (Rattus norvegicus); assay: Dopamine receptor activation in striatum of reserpinized rat; Inactive at >45 uM/Kg.; assay type: tissue-based
[5] = molecular target: T1, Dopamine receptor (Rattus norvegicus); assay: Evaluation for Dopamine receptor activation in limbic system of reserpinized rat; assay type: tissue-based
Rattus norvegicus [6] = assay: Motor activity in reserpinized rats when 100 umol/kg was administered subcutaneously; assay type: functional
In short: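 Rats pretreated ip with reserpine (10 mg/kg) 6 h before testing; compound given sc in neck region, rats placed singly in photocell motility meters immediately after and motor activity recorded for 60 min, testing between 1 and 6 p.m.; saline controls; gross behaviour observed.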

CN1CCc2cccc3c2[C@H]1Cc1ccc(O)c(O)c1-3 [APOMORPHINE]
Motor activity (Rattus norvegicus [1]): 624

CC(C)(C)CN1CCCC(c2cccc(O)c2)C1 (centres undefined)
ED50 [2]: > 2.8 µmol/kg

CCCN1CCCC(c2cccc(C#N)c2)C1 (centres undefined)
ED50 [3]: inactive | ED50 [4]: inactive

Oc1cccc(C2=CN3CCC2CC3)c1
ED50 [3]: inactive | ED50 [4]: inactive

CN1CCCC(c2cccc(O)c2)C1 (centres undefined)
ED50 [2]: 2.5 µmol/kg

Oc1cccc(C2CCCN(C3CCCCC3)C2)c1 (centres undefined)
ED50 [2]: 45 µmol/kg

Oc1cccc(C2CN3CCC2CC3)c1 (centres undefined)
ED50 [3]: inactive | ED50 [4]: inactive

CCCN1CCCC(c2ccccc2)C1 (centres undefined)
ED50 [3]: inactive | ED50 [4]: inactive

Oc1cccc(C2CCCN(Cc3ccccc3)C2)c1 (centres undefined)
ED50 [2]: 24 µmol/kg

CCCNCCc1cccc(O)c1
ED50 [5]: 0.9 µmol/kg | ED50 [2]: 0.8 µmol/kg

CCCN1CCCCC(c2cccc(O)c2)C1 (centres undefined)
ED50 [3]: inactive | ED50 [4]: inactive

CCCN1CCC(c2cccc(O)c2)C1 (centres undefined)
ED50 [5]: 45 µmol/kg | ED50 [2]: 45 µmol/kg

CCCN1CCCC(c2cccc(N)c2)C1 (centres undefined)
ED50 [3]: inactive | ED50 [4]: inactive

CCCN1CCCC(c2cccc(C)c2)C1 (centres undefined)
ED50 [3]: inactive | ED50 [4]: inactive

CCCN1CCCC(c2cccc(C(N)=O)c2)C1 (centres undefined)
ED50 [3]: inactive | ED50 [4]: inactive

CCCN1CCCC(c2cccc(CO)c2)C1 (centres undefined)
ED50 [3]: inactive | ED50 [4]: inactive

CCCN1CCCC(c2ccccc2O)C1 (centres undefined)
ED50 [3]: inactive | ED50 [4]: inactive

CCCN1CCCC(c2ccc(O)cc2)C1 (centres undefined)
ED50 [3]: inactive | ED50 [4]: inactive

Br.CCCN1CCCC(c2ccc(O)c(O)c2)C1 (centres undefined)
Motor activity (Rattus norvegicus [6]): 522

CCCN1CCCC(c2cccc(C(=O)OC)c2)C1 (centres undefined)
ED50 [3]: inactive | ED50 [4]: inactive

CC(C)N1CCC(c2cccc(O)c2)C1 (centres undefined)
ED50 [3]: inactive | ED50 [4]: inactive

Oc1cccc(-c2cccnc2)c1
ED50 [3]: inactive | ED50 [4]: inactive

CCCCCN1CCCC(c2cccc(O)c2)C1 (centres undefined)
ED50 [2]: 0.9 µmol/kg

Oc1cccc(C2CCNC2)c1 (centres undefined)
ED50 [3]: inactive | ED50 [4]: inactive

CCCN1CCCC(c2cccc(OC)c2)C1 (centres undefined)
ED50 [3]: inactive | ED50 [4]: inactive

Br.CCCN1CCCC(c2cccc(O)c2)C1 (centres undefined)
Motor activity (Rattus norvegicus [6]): 55
